In article PMC10464600 (ACS chemical biology, 2022):
Values belong to the compound of their own block, whether it stands above or below them.

Key:
Photophysical properties = type: physicochemical
Procedure, shortened: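 Samples were diluted to 1 μM and scanned on a photon-counting fluorometer in a 10 x 4 mm cuvette at 25 °C, with excitation/emission spectra recorded in triplicate. Quantum yield was taken relative to a reference fluorophore standard. Extinction coefficient came from absorbance spectra (10 mm pathlength) at 10, 8, 6, 4 and 2 μM dilutions.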

1483 HNSCC cells = experiment: Cell imaging assay, fluorescence microscopy; type: cell-based
Procedure, shortened: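 1483 HNSCC cells in HBSS/Tyrode's, grown to 50% confluency, given 200 nM probe for 0.25 h at 37 °C, washed three times, imaged (propidium iodide filter, 0.5 s exposure, gain 2) at 0.5 and 3 h post-addition. Intensity read at 586/607 nm. Triplicates; Welch-corrected unpaired t test, error as standard error.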

[1] = system: ROS in carrageenan-induced inflamed footpad; experiment: Chemiluminescence imaging of ROS in carrageenan-induced footpad inflammation; type: in vivo, C57BL/6 mice; settings: luminol 5 mg/kg i.v.
mCOX-2 = biological target: T1, mCOX-2 (Mus musculus, UniProt Q05769); experiment: Purified COX-2 isozyme inhibition, TLC assay with [1-14C]arachidonic acid; type: biochemical; settings: read-out: IC50, inhibition of COX-2, 14C-arachidonic acid substrate
T1 sequence (Q05769 18-604): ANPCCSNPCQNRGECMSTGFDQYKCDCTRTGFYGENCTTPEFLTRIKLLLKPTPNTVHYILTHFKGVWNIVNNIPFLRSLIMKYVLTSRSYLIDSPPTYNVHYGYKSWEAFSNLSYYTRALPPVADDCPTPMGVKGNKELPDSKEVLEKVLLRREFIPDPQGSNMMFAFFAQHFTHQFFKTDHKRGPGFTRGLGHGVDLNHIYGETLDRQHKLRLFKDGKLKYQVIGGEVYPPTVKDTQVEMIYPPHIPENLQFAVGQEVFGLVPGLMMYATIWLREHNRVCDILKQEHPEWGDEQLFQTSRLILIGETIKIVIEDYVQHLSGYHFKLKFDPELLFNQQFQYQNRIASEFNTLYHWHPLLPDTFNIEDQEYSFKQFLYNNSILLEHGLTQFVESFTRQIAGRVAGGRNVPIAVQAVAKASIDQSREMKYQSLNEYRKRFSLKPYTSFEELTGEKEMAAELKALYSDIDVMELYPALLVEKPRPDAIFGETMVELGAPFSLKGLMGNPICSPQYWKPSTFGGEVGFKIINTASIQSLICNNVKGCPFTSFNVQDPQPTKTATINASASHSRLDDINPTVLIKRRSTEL

[2] = biological target: T2, COX-2 in 1483 HNSCC cells (Homo sapiens, UniProt P35354); experiment: Cell-based COX-2 inhibition assay in intact 1483 HNSCC cells; settings: read-out: IC50, cellular COX-2 inhibition
T2 sequence (P35354 18-604): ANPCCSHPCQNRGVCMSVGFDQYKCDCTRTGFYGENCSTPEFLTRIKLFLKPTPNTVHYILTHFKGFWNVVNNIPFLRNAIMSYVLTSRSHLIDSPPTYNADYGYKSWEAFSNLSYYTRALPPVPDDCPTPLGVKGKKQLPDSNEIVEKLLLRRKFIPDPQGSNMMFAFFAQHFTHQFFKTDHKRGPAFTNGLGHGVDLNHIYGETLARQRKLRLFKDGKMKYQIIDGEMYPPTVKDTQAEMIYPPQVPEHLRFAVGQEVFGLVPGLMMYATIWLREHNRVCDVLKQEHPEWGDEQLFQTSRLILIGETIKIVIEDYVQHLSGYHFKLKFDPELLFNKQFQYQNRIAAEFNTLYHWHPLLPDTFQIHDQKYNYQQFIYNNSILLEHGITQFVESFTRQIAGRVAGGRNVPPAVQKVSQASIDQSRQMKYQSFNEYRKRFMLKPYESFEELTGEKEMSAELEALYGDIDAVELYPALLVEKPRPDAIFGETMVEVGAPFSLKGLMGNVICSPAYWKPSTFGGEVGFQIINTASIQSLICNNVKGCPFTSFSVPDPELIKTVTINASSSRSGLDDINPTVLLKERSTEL

[3] = In vivo pharmacokinetic assay, plasma concentration by LC-MS; settings: CD-1 mice, 10 mg/kg i.p.
[4] = system: COX-2 and ROS in carrageenan-induced inflamed footpad; experiment: Fluorescence imaging of carrageenan-induced footpad inflammation; type: in vivo, C57BL/6 mice
[5] = 200 nM, 1483 HNSCC cells, after washout

Compound: COc1ccc2c(c1)c(CC(=O)NCCCCNC(=O)c1ccc(C3=c4cc5c6c(c4Oc4c3cc3c7c4CCCN7CCC3)CCC[N+]=6CCC5)c(C(=O)O)c1)c(C)n2C(=O)c1ccc(Cl)cc1 [FA, fluorocoxib A, reference compound]
extinction coefficient (ε) (Photophysical properties; at 579 nm): 45 mM⁻¹ cm⁻¹ | quantum yield (Φfl) (Photophysical properties; at 602 nm, FA used as standard for comparison): 0.93

Compound: Cc1ccc(-c2cc(C(F)(F)F)nn2-c2ccc(S(N)(=O)=O)cc2)cc1 [celecoxib, reference compound]
effect of preincubation on fluorocoxib Q-H labeling of 1483 HNSCC cells (1483 HNSCC cells; pretreatment before fluorocoxib Q-H): blocked

Compound: Nc1cccc2c(=O)[nH][nH]c(=O)c12 [luminol]
fold luminescence, inflamed versus control footpads [1]: 12 fold | chemiluminescence emission in inflamed footpads (mean ± sd) ([1]; 6 h after carrageenan, n = 8, p < 0.0004): 1251.5 ± 94.9

Second part, led by results:

IC50 (mCOX-2): 330 nM | IC50 [2]: 280 nM | extinction coefficient (ε) (Photophysical properties; at 586 nm): < 0.4 mM⁻¹ cm⁻¹ | quantum yield (Φfl) (Photophysical properties; at 607 nm): < 0.19 | plasma half-life [3]: exceeds 24 h
Compound: fluorocoxib Q [FQ]
fold increase in fluorescence, inflamed over non-inflamed footpads ([4]; 5 mg/kg i.p., imaging 24 h post-injection, average): 9 fold | fluorescence in inflamed footpad (mean ± sd) ([4]; 5 mg/kg i.p., imaging 24 h post-injection, n = 8, p < 0.001): 7.84x10^8 ± 1.25x10^8 | background signal in non-inflamed footpad ([4]; wild-type C57BL/6 mice, FQ versus CF3-FA): extremely low background signal | cell fluorescence at 0.5 h post-addition (1483 HNSCC cells; [5]): low fluorescence intensity | cell fluorescence at 3 h post-addition (1483 HNSCC cells; [5]): strong fluorescence

IC50 (mCOX-2): 240 nM | IC50 [2]: 260 nM | extinction coefficient (ε) (Photophysical properties; at 586 nm): 44 mM⁻¹ cm⁻¹ | quantum yield (Φfl) (Photophysical properties; at 607 nm): 0.90
Compound: fluorocoxib Q-H [FQ-H]
fluorescence labeling of 1483 HNSCC cells (1483 HNSCC cells; fluorocoxib Q-H alone, after repetitive washing): strong perinuclear fluorescence
